# Measured values gathered from unrelated publications.
# Lines come from different studies, so protocols differ.
# Target: Mitogen-activated protein kinase kinase kinase kinase 4 (MAP4K4, Homo sapiens, UniProt O95819)
SMILES,effect on,method,tested at,remaining binding [%]
COc1cnc(Nc2cccc(S(N)(=O)=O)c2)nc1N1CCN(c2ccccc2)CC1,binding,competition with immobilised ligand,1 µM,87
COc1ncc2cc3ccccc3nc2c1C#N,cell-free assay,competition with immobilised ligand,5 µM,91
O=C(Nc1c[nH]nc1C(=O)NC1CCNCC1)c1cc(F)cc(F)c1,binding,competition with immobilised ligand,1 µM,100
O=C(c1ccc(Nc2nccc(-c3cc4ccccc4s3)n2)cc1)N1CCC(N2CCCC2)CC1,binding,competition with immobilised ligand,1 µM,40
CN(C)c1ncnc(-c2ccc3nc(Nc4cc(CN5CCN(C(=O)CC(F)(F)F)CC5)ccn4)[nH]c3c2)c1Cl,cell-free assay,competition with immobilised ligand,1 µM,100
O=C(NCCCN1CCOCC1)c1ccc(Nc2ncc(Cl)c(-c3ccc(Cl)s3)n2)cc1,binding,competition with immobilised ligand,1 µM,67
N[C@H]1CCN(c2nccc(-c3cnn4ncccc34)n2)C1,binding,,1 µM,100
CCN1CCN(Cc2ccc(C(=O)Nc3ccc(C)c(Oc4ccc5c(c4)CC(=O)N5)c3)cc2C(F)(F)F)CC1,binding,competition with immobilised ligand,1 µM,88
C[C@H]1CCN(c2nccc(-c3cnn4ncccc34)n2)C1,binding,,1 µM,98
O=C(NS(=O)(=O)c1ccc(NCC2CCOCC2)c([N+](=O)[O-])c1)c1ccc(N2CCN(Cc3ccc(C(F)(F)F)cc3-c3ccc(Cl)cc3)CC2)cc1Oc1cnc2[nH]ccc2c1,cell-free assay,competition with immobilised ligand,1 µM,95
Cc1cnn2ncc(-c3ccnc(N(C)C)n3)c2c1,binding,,1 µM,100
CC(=O)N1CCC(c2ccc(C(=O)NC(=N)N)cc2C(F)(F)F)CC1,cell-free assay,competition with immobilised ligand,1 µM,100
CN(C)c1ncc(F)c(-c2cnn3ncccc23)n1,binding,,1 µM,100
CCc1ccccc1C(=O)Nc1n[nH]c2c(C)c(F)c(C3C(C#N)=C(C)N(C)C(C)=C3C#N)cc12,cell-free assay,competition with immobilised ligand,1 µM,100
CN(CCCC(F)(F)F)c1nccc(-c2cnn3ncccc23)n1,binding,,1 µM,100
c1cncc(-c2cccc(Nc3nccc(NC4CCCCC4)n3)c2)c1,binding,competition with immobilised ligand,10 µM,26
Cc1cnc(Nc2ccc(C(=O)N3CCC(N4CCCC4)CC3)cc2)nc1-c1cc2ccccc2s1,binding,competition with immobilised ligand,1 µM,67
CCCOc1ccc([C@H]2[C@H](C(=O)O)[C@@H](c3ccc4c(c3)OCO4)CN2CC(=O)Nc2c(CC)cccc2CC)cc1,cell-free assay,competition with immobilised ligand,1 µM,90
COc1ccnn2ncc(-c3ccnc(N(C)C)n3)c12,binding,,1 µM,93
O=C(NCCCC1CCCCC1)c1ccc(CNC(=O)c2cnn(-c3ccccc3)c2C(F)(F)F)cc1,cell-free assay,competition with immobilised ligand,0.1 µM,81
CNC(=O)[C@@H]1CC[C@@H](n2c(-c3ccc4cnccc4c3)nc3ccc(C(=O)NCc4cccc(C(N)=O)c4)cc32)C1,binding,competition with immobilised ligand,1 µM,100
